Assay results reported in ChEMBL document CHEMBL2434928, “New derivatives of salicylamides: Preparation and antimicrobial activity against various bacterial species” (2013).
Converted amounts (≈) assume the structure as drawn.

Assays:
Assay type in all cases: functional
[1] = system: Mycobacterium kansasii; test: Antimycobacterial activity against Mycobacterium kansasii DSM 44162 after 7 days; details: DSM 44162, 168 h
In short: (§1)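 MIC by broth microdilution in Middlebrook 7H9 with ADC enrichment. Compounds were dissolved in DMSO. Inoculum: colonies in sterile water adjusted to 0.5 McFarland, then diluted 1:1000 in sterile water. Drug-free, sterility and medium+DMSO controls were included. Wells were read visually after static incubation in the dark.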

[2] = system: Mycobacterium marinum; test: Antimycobacterial activity against Mycobacterium marinum CAMP 5644 after 21 days; details: CAMP 5644, 504 h; in short: as §1
[3] = system: Mycolicibacterium smegmatis; test: Antimycobacterial activity against Mycobacterium smegmatis ATCC 700084 after 3 days; details: ATCC 700084, 72 h
In short: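 Middlebrook 7H9 plus ADC broth microdilution MIC, with compounds in DMSO. Colonies were suspended in sterile water to 0.5 McFarland, then diluted 1:1000 in sterile water. Drug-free, sterility and DMSO controls were included. The visual read followed 3 days of static aerobic incubation at 37 °C in darkness.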

[4] = system: Pasteurella multocida; test: Antimicrobial activity against Pasteurella multocida clinical isolate after 24 hrs by broth microdilution method
In short: (§2)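 Broth microdilution MIC in Mueller–Hinton broth, per modified NCCLS guidelines. Strains were grown on nutrient agar with 5% ovine blood. Colonies were suspended in PBS (pH 7.2–7.3), adjusted to 0.5 McFarland, then diluted 1:20 in MH broth. Compounds were in DMSO, ≤2.5% final. Drug-free, sterility and DMSO controls were included.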

[5] = system: Clostridium perfringens; test: Antimicrobial activity against Clostridium perfringens CNCTC 5770 after 24 hrs by broth microdilution method; details: CNCTC 5770, 24 h
In short: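 Colonies grown on blood agar (nutrient agar, 5% ovine blood) were suspended in PBS pH 7.2–7.3, set to 0.5 McFarland, and diluted 1:20 in MH broth for the final inoculum. Compounds were in DMSO (≤2.5% final), tested by NCCLS-modified microdilution with drug-free, sterility and DMSO controls.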

[6] = system: Staphylococcus aureus; test: Antimicrobial activity against methicillin-resistant Staphylococcus aureus 3202 after 24 hrs by broth microdilution method; details: Staphylococcus aureus, 3202, 24 h
In short: (§3)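 Colonies grown on nutrient agar with 5% ovine blood were suspended in PBS (pH 7.2–7.3), adjusted to 0.5 McFarland, and diluted 1:20 in Mueller–Hinton broth. Compounds were dissolved in DMSO (final ≤2.5%) and tested by NCCLS-modified broth microdilution with drug-free, sterility and broth+DMSO controls.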

[7] = system: Staphylococcus aureus; test: Antimicrobial activity against methicillin-resistant Staphylococcus aureus 630 after 24 hrs by broth microdilution method; details: Staphylococcus aureus, 630, 24 h; in short: as §3
[8] = system: Staphylococcus aureus; test: Antimicrobial activity against methicillin-resistant Staphylococcus aureus 63718 after 24 hrs by broth microdilution method; details: Staphylococcus aureus, 63718, 24 h; in short: as §3
[9] = system: Bacillus cereus; test: Antimicrobial activity against Bacillus cereus ATCC 14579 after 24 hrs by broth microdilution method; details: ATCC 14579, 24 h; in short: as §2
[10] = system: Staphylococcus aureus; test: Antimicrobial activity against Staphylococcus aureus ATCC 29213 after 24 hrs by broth microdilution method; details: ATCC 29213, 24 h; in short: as §2

Row | SMILES | MIC [1] [µM] | MIC [2] [µM] | MIC [3] [µM] | MIC [4] [µM] | MIC [5] [µM] | MIC [6] [µM] | MIC [7] [µM] | MIC [8] [µM] | MIC [9] [µM] | MIC [10] [µM]
1 | CC(C)[C@H](NC(=O)OCc1ccccc1)C(=O)Oc1ccc(Cl)cc1C(=O)Nc1ccc(Br)cc1 | 14.3 (≈ 8 µg/mL) | 14.3 (≈ 8 µg/mL) | 57.2 (≈ 32 µg/mL) | 0.89 (≈ 0.498 µg/mL) | 3.57 (≈ 2 µg/mL) | 1.78 (≈ 0.997 µg/mL) | 1.78 (≈ 0.997 µg/mL) | 3.57 (≈ 2 µg/mL) | 1.78 (≈ 0.997 µg/mL) | 3.57 (≈ 2 µg/mL)
2 | CC(C)[C@H](NC(=O)OCc1ccccc1)C(=O)Oc1ccc(Cl)cc1C(=O)Nc1ccccc1 |  |  |  | > 517 |  |  |  |  | > 517 | > 517
3 | Cc1ccc(NC(=O)[C@@H](NC(=O)c2cc(Cl)ccc2O)C(C)C)cc1 | 88.7 (≈ 32 µg/mL) | 355 (≈ 128 µg/mL) | > 709 | 88.7 (≈ 32 µg/mL) | 88.7 (≈ 32 µg/mL) | 88.7 (≈ 32 µg/mL) | > 709 | > 709 | 22.2 (≈ 8 µg/mL) | 88.7 (≈ 32 µg/mL)
4 | O=C(Nc1ccc(Br)cc1)c1cc(Cl)ccc1O | 6.12 (≈ 2 µg/mL) | 12.2 (≈ 4 µg/mL) | 24.5 (≈ 8 µg/mL) | 0.19 (≈ 0.062 µg/mL) | 3.06 (≈ 0.999 µg/mL) | 0.76 (≈ 0.248 µg/mL) | 0.76 (≈ 0.248 µg/mL) | 0.76 (≈ 0.248 µg/mL) | 0.38 (≈ 0.124 µg/mL) | 0.76 (≈ 0.248 µg/mL)
5 | CC(C)[C@H](NC(=O)c1ccc(Cl)cc1O)C(=O)Nc1ccc(Br)cc1 | 75.2 (≈ 32 µg/mL) | 150 (≈ 63.9 µg/mL) | 150 (≈ 63.9 µg/mL) | > 601 | 9.39 (≈ 4 µg/mL) | 9.39 (≈ 4 µg/mL) | 9.39 (≈ 4 µg/mL) | 18.8 (≈ 8 µg/mL) | 2.34 (≈ 0.996 µg/mL) | 9.39 (≈ 4 µg/mL)
6 | Cc1ccc(NC(=O)c2cc(Cl)ccc2OC(=O)[C@H](Cc2ccccc2)NC(=O)OCc2ccccc2)cc1 | 58.9 (≈ 32 µg/mL) | 118 (≈ 64.1 µg/mL) | 236 (≈ 128 µg/mL) | 7.36 (≈ 4 µg/mL) |  |  |  |  | 29.5 (≈ 16 µg/mL) | 
7 | Cc1ccc(NC(=O)c2cc(Cl)ccc2OC(=O)[C@H](C)NC(=O)OCc2ccccc2)cc1 | 17.1 (≈ 8 µg/mL) | 68.5 (≈ 32 µg/mL) | > 548 | 2.14 (≈ 0.999 µg/mL) |  |  |  |  | 7.13 (≈ 3.33 µg/mL) | 34.3 (≈ 16 µg/mL)
8 | COc1ccc(NC(=O)c2cc(Cl)ccc2O)cc1 |  |  |  | 28.8 (≈ 8 µg/mL) | > 921 | > 921 | > 921 | > 921 | > 921 | > 921
9 | O=C(N[C@@H](Cc1ccccc1)C(=O)Nc1ccc(Cl)c(Cl)c1)c1ccc(Cl)cc1O | 34.5 (≈ 16 µg/mL) | 138 (≈ 64 µg/mL) | 69 (≈ 32 µg/mL) | > 552 | 34.5 (≈ 16 µg/mL) | 1.07 (≈ 0.496 µg/mL) | 2.15 (≈ 0.997 µg/mL) | 2.15 (≈ 0.997 µg/mL) | 1.07 (≈ 0.496 µg/mL) | 1.07 (≈ 0.496 µg/mL)
10 | Cc1ccc(NC(=O)[C@H](Cc2ccccc2)NC(=O)c2cc(Cl)ccc2O)cc1 |  |  |  | > 626 | > 626 | > 626 | > 626 | > 626 | > 626 | > 626
11 | O=C(N[C@@H](Cc1ccccc1)C(=O)Oc1ccc(Cl)cc1C(=O)Nc1ccc(Cl)c(Cl)c1)OCc1ccccc1 | 13.4 (≈ 8 µg/mL) | 26.8 (≈ 16 µg/mL) | 26.8 (≈ 16 µg/mL) | 0.83 (≈ 0.496 µg/mL) | 1.67 (≈ 0.998 µg/mL) | 0.2 (≈ 0.12 µg/mL) | 0.2 (≈ 0.12 µg/mL) | 0.2 (≈ 0.12 µg/mL) | 0.41 (≈ 0.245 µg/mL) | 1.67 (≈ 0.998 µg/mL)
12 | Cc1ccc(NC(=O)[C@H](C)NC(=O)c2cc(Cl)ccc2O)cc1 |  |  |  | > 769 | > 769 | > 769 | > 769 | > 769 | > 769 | > 769
13 | COc1ccc(NC(=O)[C@@H](NC(=O)c2cc(Cl)ccc2O)C(C)C)cc1 |  |  |  | > 679 | > 679 | > 679 | > 679 | > 679 | > 679 | > 679
